According to ChEMBL document CHEMBL1129065, “Longimicins A-D: novel bioactive acetogenins from Asimina longifolia (annonaceae) and structure-activity relationships of asimicin type of annonaceous acetogenins” (1996):
≈ marks a conversion by molar mass, not a printed value.

tested on: MCF7; assay: Cytotoxicity concentration against human breast carcinoma MCF-7 cell line; assay type: functional; details: read-out: ED50 (the source's name)
Procedure, shortened: (§1)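 7-day MTT cytotoxicity assay in human tumor cells, run at the Purdue Cancer Center cell culture lab under standard protocols. Samples serially diluted and each concentration tested in duplicate. ED50 calculated from the averaged values per concentration. Adriamycin included as positive control in every experiment.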

Row | Compound | EC50
1 | CCCCCCCCCCCC[C@@H](O)[C@H]1CC[C@H]([C@H]2CC[C@H]([C@H](O)CC[C@H](O)CCCCCCCC3=C[C@H](C)OC3=O)O2)O1 | 0.215 µg/mL (≈ 0.345 µM)
2 | CCCCCCCCCCC(O)C1CCC(C2CCC(C(O)CCCCCCCC[C@H](O)CC3=C[C@@H](C)OC3=O)O2)O1 (stereo partly specified) [ASIMICIN] | 0.852 µg/mL (≈ 1.43 µM)
3 | CCCCCCCCCCCCCC[C@@H](O)[C@H]1CC[C@H]([C@H]2CC[C@H]([C@H](O)CCCC[C@@H](O)CC3=C[C@H](C)OC3=O)O2)O1 | 0.088 µg/mL (≈ 0.148 µM)
4 | CCCCCCCCCCCCCC[C@@H](O)[C@H]1CC[C@H]([C@H]2CC[C@H]([C@H](O)CCCCCC[C@@H](O)CC3=C[C@H](C)OC3=O)O2)O1 | 0.889 µg/mL (≈ 1.43 µM)
5 | CCCCCCCCCCCC[C@@H](O)[C@H]1CC[C@H]([C@H]2CC[C@H]([C@H](O)CCCCCC[C@@H](O)CC3=C[C@H](C)OC3=O)O2)O1 | 0.0154 µg/mL (≈ 0.0259 µM)
6 | CCCCCCCCCC[C@@H](O)[C@H]1CC[C@H]([C@H]2CC[C@H]([C@H](O)CCCCCCCC[C@@H](O)CC3=C[C@H](C)OC3=O)O2)O1 [PARVIFLORIN] | 1.72 µg/mL (≈ 2.89 µM)
7 | COc1cccc2c1C(=O)c1c(O)c3c(c(O)c1C2=O)C[C@@](O)(C(=O)CO)C[C@@H]3O[C@H]1C[C@H](N)[C@H](O)[C@H](C)O1 [DOXORUBICIN] | 0.194 µg/mL (≈ 0.357 µM)

tested on: HT-29; assay: Cytotoxicity concentration against human colon […] HT-29 cell line; assay type: functional; details: read-out: ED50 (the source's name); procedure, shortened: as §1

Row | Compound | EC50
8 | CCCCCCCCCCCC[C@@H](O)[C@H]1CC[C@H]([C@H]2CC[C@H]([C@H](O)CC[C@H](O)CCCCCCCC3=C[C@H](C)OC3=O)O2)O1 | 0.0116 µg/mL (≈ 0.0186 µM)
9 | CCCCCCCCCCCCCC[C@@H](O)[C@H]1CC[C@H]([C@H]2CC[C@H]([C@H](O)CCCC[C@@H](O)CC3=C[C@H](C)OC3=O)O2)O1 | 1 µg/mL (≈ 1.68 µM)
10 | CCCCCCCCCCCCCC[C@@H](O)[C@H]1CC[C@H]([C@H]2CC[C@H]([C@H](O)CCCCCC[C@@H](O)CC3=C[C@H](C)OC3=O)O2)O1 | 0.525 µg/mL (≈ 0.843 µM)
11 | CCCCCCCCCCCC[C@@H](O)[C@H]1CC[C@H]([C@H]2CC[C@H]([C@H](O)CCCCCC[C@@H](O)CC3=C[C@H](C)OC3=O)O2)O1 | 0.00332 µg/mL (≈ 0.00558 µM)
12 | CCCCCCCCCC[C@@H](O)[C@H]1CC[C@H]([C@H]2CC[C@H]([C@H](O)CCCCCCCC[C@@H](O)CC3=C[C@H](C)OC3=O)O2)O1 [PARVIFLORIN] | 0.549 µg/mL (≈ 0.923 µM)
13 | COc1cccc2c1C(=O)c1c(O)c3c(c(O)c1C2=O)C[C@@](O)(C(=O)CO)C[C@@H]3O[C@H]1C[C@H](N)[C@H](O)[C@H](C)O1 [DOXORUBICIN] | 0.0494 µg/mL (≈ 0.0909 µM)

tested on: Artemia; assay: Lethal concentration required against bioactivity using brine shrimp lethality test; assay type: functional; details: not given

Row | Compound | LC50
14 | CCCCCCCCCCCC[C@@H](O)[C@H]1CC[C@H]([C@H]2CC[C@H]([C@H](O)CC[C@H](O)CCCCCCCC3=C[C@H](C)OC3=O)O2)O1 | 4.58 µg/mL (≈ 7.35 µM)
15 | CCCCCCCCCCC(O)C1CCC(C2CCC(C(O)CCCCCCCC[C@H](O)CC3=C[C@@H](C)OC3=O)O2)O1 (stereo partly specified) [ASIMICIN] | 0.026 µg/mL (≈ 0.0437 µM)
16 | CCCCCCCCCCCCCC[C@@H](O)[C@H]1CC[C@H]([C@H]2CC[C@H]([C@H](O)CCCC[C@@H](O)CC3=C[C@H](C)OC3=O)O2)O1 | 9.42 µg/mL (≈ 15.8 µM)
17 | CCCCCCCCCCCCCC[C@@H](O)[C@H]1CC[C@H]([C@H]2CC[C@H]([C@H](O)CCCCCC[C@@H](O)CC3=C[C@H](C)OC3=O)O2)O1 | 18.7 µg/mL (≈ 30 µM)
18 | CCCCCCCCCCCC[C@@H](O)[C@H]1CC[C@H]([C@H]2CC[C@H]([C@H](O)CCCCCC[C@@H](O)CC3=C[C@H](C)OC3=O)O2)O1 | 7.34 µg/mL (≈ 12.3 µM)
19 | CCCCCCCCCC[C@@H](O)[C@H]1CC[C@H]([C@H]2CC[C@H]([C@H](O)CCCCCCCC[C@@H](O)CC3=C[C@H](C)OC3=O)O2)O1 [PARVIFLORIN] | 0.088 µg/mL (≈ 0.148 µM)
20 | CCCCCCC[C@H]1CC[C@H](CCCC[C@@H](O)[C@H]2CC[C@H](CCC[C@H](O)[C@@H](O)CCCCCCCC3=C[C@H](C)OC3=O)O2)O1 [ASIMIN] | 0.0046 µg/mL (≈ 0.00738 µM)
21 | COc1cccc2c1C(=O)c1c(O)c3c(c(O)c1C2=O)C[C@@](O)(C(=O)CO)C[C@@H]3O[C@H]1C[C@H](N)[C@H](O)[C@H](C)O1 [DOXORUBICIN] | 0.26 µg/mL (≈ 0.478 µM)

tested on: Culicidae; assay: Lethal concentration required against bioactivity using yellow fever mosquito larvae assay; assay type: functional; details: not given

Row | Compound | LC50
22 | CCCCCCCCCCCC[C@@H](O)[C@H]1CC[C@H]([C@H]2CC[C@H]([C@H](O)CC[C@H](O)CCCCCCCC3=C[C@H](C)OC3=O)O2)O1 | 8.29 µg/mL (≈ 13.3 µM)
23 | CCCCCCCCCCC(O)C1CCC(C2CCC(C(O)CCCCCCCC[C@H](O)CC3=C[C@@H](C)OC3=O)O2)O1 (stereo partly specified) [ASIMICIN] | 3.04 µg/mL (≈ 5.11 µM)
24 | CCCCCCCCCCCCCC[C@@H](O)[C@H]1CC[C@H]([C@H]2CC[C@H]([C@H](O)CCCC[C@@H](O)CC3=C[C@H](C)OC3=O)O2)O1 | 75.7 µg/mL (≈ 127 µM)
25 | CCCCCCCCCCCCCC[C@@H](O)[C@H]1CC[C@H]([C@H]2CC[C@H]([C@H](O)CCCCCC[C@@H](O)CC3=C[C@H](C)OC3=O)O2)O1 | 141 µg/mL (≈ 226 µM)
26 | CCCCCCCCCCCC[C@@H](O)[C@H]1CC[C@H]([C@H]2CC[C@H]([C@H](O)CCCCCC[C@@H](O)CC3=C[C@H](C)OC3=O)O2)O1 | 30.4 µg/mL (≈ 51.1 µM)

tested on: PC-3; assay: Cytotoxicity concentration against human prostate […] PC-3 cell line; assay type: functional; details: read-out: ED50 (the source's name); procedure, shortened: as §1

Row | Compound | EC50
27 | CCCCCCCCCCCC[C@@H](O)[C@H]1CC[C@H]([C@H]2CC[C@H]([C@H](O)CC[C@H](O)CCCCCCCC3=C[C@H](C)OC3=O)O2)O1 | 0.000242 µg/mL (≈ 0.000388 µM)
28 | CCCCCCCCCCCCCC[C@@H](O)[C@H]1CC[C@H]([C@H]2CC[C@H]([C@H](O)CCCC[C@@H](O)CC3=C[C@H](C)OC3=O)O2)O1 | 2.96 µg/mL (≈ 4.98 µM)
29 | CCCCCCCCCCCCCC[C@@H](O)[C@H]1CC[C@H]([C@H]2CC[C@H]([C@H](O)CCCCCC[C@@H](O)CC3=C[C@H](C)OC3=O)O2)O1 | 0.0701 µg/mL (≈ 0.113 µM)
30 | CCCCCCCCCCCC[C@@H](O)[C@H]1CC[C@H]([C@H]2CC[C@H]([C@H](O)CCCCCC[C@@H](O)CC3=C[C@H](C)OC3=O)O2)O1 | 2.2 µg/mL (≈ 3.7 µM)
31 | COc1cccc2c1C(=O)c1c(O)c3c(c(O)c1C2=O)C[C@@](O)(C(=O)CO)C[C@@H]3O[C@H]1C[C@H](N)[C@H](O)[C@H](C)O1 [DOXORUBICIN] | 0.287 µg/mL (≈ 0.528 µM)

tested on: A498; assay: Cytotoxicity concentration against human kidney carcinoma A-498 cell line; assay type: functional; details: read-out: ED50 (the source's name); procedure, shortened: as §1

Row | Compound | EC50
32 | CCCCCCCCCCCC[C@@H](O)[C@H]1CC[C@H]([C@H]2CC[C@H]([C@H](O)CC[C@H](O)CCCCCCCC3=C[C@H](C)OC3=O)O2)O1 | 0.0353 µg/mL (≈ 0.0567 µM)
33 | CCCCCCCCCCCCCC[C@@H](O)[C@H]1CC[C@H]([C@H]2CC[C@H]([C@H](O)CCCC[C@@H](O)CC3=C[C@H](C)OC3=O)O2)O1 | 0.127 µg/mL (≈ 0.213 µM)
34 | CCCCCCCCCCCCCC[C@@H](O)[C@H]1CC[C@H]([C@H]2CC[C@H]([C@H](O)CCCCCC[C@@H](O)CC3=C[C@H](C)OC3=O)O2)O1 | 0.544 µg/mL (≈ 0.873 µM)
35 | CCCCCCCCCCCC[C@@H](O)[C@H]1CC[C@H]([C@H]2CC[C@H]([C@H](O)CCCCCC[C@@H](O)CC3=C[C@H](C)OC3=O)O2)O1 | 0.064 µg/mL (≈ 0.108 µM)
36 | COc1cccc2c1C(=O)c1c(O)c3c(c(O)c1C2=O)C[C@@](O)(C(=O)CO)C[C@@H]3O[C@H]1C[C@H](N)[C@H](O)[C@H](C)O1 [DOXORUBICIN] | 0.0663 µg/mL (≈ 0.122 µM)

tested on: MIA PaCa-2; assay: Cytotoxicity concentration against human pancreatic carcinoma PaCa-2 cell line; assay type: functional; details: read-out: ED50 (the source's name); procedure, shortened: as §1

Row | Compound | EC50
37 | CCCCCCCCCCCCCC[C@@H](O)[C@H]1CC[C@H]([C@H]2CC[C@H]([C@H](O)CCCC[C@@H](O)CC3=C[C@H](C)OC3=O)O2)O1 | 1.09 µg/mL (≈ 1.83 µM)
38 | CCCCCCCCCCCCCC[C@@H](O)[C@H]1CC[C@H]([C@H]2CC[C@H]([C@H](O)CCCCCC[C@@H](O)CC3=C[C@H](C)OC3=O)O2)O1 | 0.0173 µg/mL (≈ 0.0278 µM)
39 | CCCCCCCCCCCC[C@@H](O)[C@H]1CC[C@H]([C@H]2CC[C@H]([C@H](O)CCCCCC[C@@H](O)CC3=C[C@H](C)OC3=O)O2)O1 | 0.0792 µg/mL (≈ 0.133 µM)
40 | COc1cccc2c1C(=O)c1c(O)c3c(c(O)c1C2=O)C[C@@](O)(C(=O)CO)C[C@@H]3O[C@H]1C[C@H](N)[C@H](O)[C@H](C)O1 [DOXORUBICIN] | 0.034 µg/mL (≈ 0.0626 µM)

tested on: A549; assay: Cytotoxicity concentration against human lung carcinoma A-549 cell line; assay type: functional; details: read-out: ED50 (the source's name); procedure, shortened: as §1

Row | Compound | EC50
41 | CCCCCCCCCCCC[C@@H](O)[C@H]1CC[C@H]([C@H]2CC[C@H]([C@H](O)CC[C@H](O)CCCCCCCC3=C[C@H](C)OC3=O)O2)O1 | 0.000493 µg/mL (≈ 0.000791 µM)
42 | CCCCCCCCCCC(O)C1CCC(C2CCC(C(O)CCCCCCCC[C@H](O)CC3=C[C@@H](C)OC3=O)O2)O1 (stereo partly specified) [ASIMICIN] | 0.00843 µg/mL (≈ 0.0142 µM)
43 | CCCCCCCCCCCCCC[C@@H](O)[C@H]1CC[C@H]([C@H]2CC[C@H]([C@H](O)CCCC[C@@H](O)CC3=C[C@H](C)OC3=O)O2)O1 | 0.455 µg/mL (≈ 0.765 µM)
44 | CCCCCCCCCCCCCC[C@@H](O)[C@H]1CC[C@H]([C@H]2CC[C@H]([C@H](O)CCCCCC[C@@H](O)CC3=C[C@H](C)OC3=O)O2)O1 | 0.295 µg/mL (≈ 0.474 µM)
45 | CCCCCCCCCCCC[C@@H](O)[C@H]1CC[C@H]([C@H]2CC[C@H]([C@H](O)CCCCCC[C@@H](O)CC3=C[C@H](C)OC3=O)O2)O1 | 0.143 µg/mL (≈ 0.24 µM)
46 | COc1cccc2c1C(=O)c1c(O)c3c(c(O)c1C2=O)C[C@@](O)(C(=O)CO)C[C@@H]3O[C@H]1C[C@H](N)[C@H](O)[C@H](C)O1 [DOXORUBICIN] | 0.0262 µg/mL (≈ 0.0482 µM)
